25 compounds from ChEMBL document CHEMBL1914299, “Synthesis and antitumor activity of β-carboline 3-(substituted-carbohydrazide) derivatives” (Bioorg Med Chem, 2011) can be followed below.

Format in all cases: functional, cell-based
One assay deals with OVCAR. Description: Antitumor activity against human OVCAR cells by SRB colorimetric assay. The method in brief:
(§1)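 NCI sulforhodamine B colorimetric growth assay in 96-well plates. Each compound tested at four concentrations in 10-fold dilutions. Doxorubicin as positive control. IC50 taken from concentration–response curves as the concentration giving 50% reduction in cell growth versus untreated control cells.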

The subject of another assay is K562. In words: Antitumor activity against human K562 cells by SRB colorimetric assay. The gist of the method:
as §1
For orientation: The SRB assay estimates cell density from bound dye.

Assay [1] can be described thus: Antitumor activity against human PCO3 cells by SRB colorimetric assay. The method in brief:
as §1

For another assay, the system named is MCF7. Description: Antitumor activity against human MCF7 cells by SRB colorimetric assay. The method in brief:
as §1

In another assay the test system is HT-29. Description: Antitumor activity against human HT-29 cells by SRB colorimetric assay. The gist of the method: as §1
In a further assay the test system is NCI-H460. Description: Antitumor activity against human NCI-H460 cells by SRB colorimetric assay. The gist of the method:
as §1

The next assay has as its system UACC-62. Description: Antitumor activity against human UACC62 cells by SRB colorimetric assay. The gist of the method: as §1
The test system of a further assay is 786-0. In words: Antitumor activity against human 786-0 cells by SRB colorimetric assay. The gist of the method: as §1

As usually defined, the IC50 is the midpoint of a concentration-inhibition curve. Higher therefore signals weaker potency in that assay.

For the compound `COc1ccc(-c2nc(C(=O)N/N=C/c3ccccc3)cc3c2[nH]c2ccccc23)cc1`, the IC50 with OVCAR was determined as 32.3 µM; in the assay on K562 it was 3.22 µM; in assay [1], 26.5 µM; in the assay with MCF7, 36 µM; in the assay on HT-29, 36 µM; in the assay on NCI-H460, 3.45 µM. In addition, the IC50 worked out at 3.45 µM in the assay with UACC-62 and 93.4 µM in the assay on 786-0.

Consider `O=C(NN=C1CCCC1)c1cc2c([nH]c3ccccc32)c(-c2ccc([N+](=O)[O-])cc2)n1`, for which the IC50 (in the assay on OVCAR; in the assay on K562; in assay [1]; with MCF7; in the assay on HT-29; in the assay on NCI-H460) was greater than 100 µM throughout. For the same compound, the IC50 with UACC-62 and in the assay with 786-0 was greater than 100 µM in each case.

With `CC(C)=NNC(=O)c1cc2c([nH]c3ccccc32)c(-c2ccc([N+](=O)[O-])cc2)n1`, the IC50 (in the assay with OVCAR; in the assay with K562; in assay [1]; in the assay on MCF7; with HT-29; with NCI-H460) was greater than 100 µM throughout. The IC50 in the assay on UACC-62 and in the assay on 786-0 was greater than 100 µM in each case.

Turning to `O=C(N/N=C/c1ccccc1)c1cc2c([nH]c3ccccc32)c(-c2ccc([N+](=O)[O-])cc2)n1`, the IC50 amounted to 2.05 µM with OVCAR; 14.4 µM in the assay on K562; 15.9 µM in assay [1]; 25 µM with MCF7; 18.8 µM with HT-29; 13.8 µM with NCI-H460. Besides, the IC50 in the assay on UACC-62 came to 11.8 µM; in the assay with 786-0, 29.9 µM.

As for `COc1ccc(-c2nc(C(=O)N/N=C/c3ccc(N(C)C)cc3)cc3c2[nH]c2ccccc23)cc1`, the half-inhibitory concentration (IC50) (with OVCAR; in the assay with K562; in assay [1]; in the assay on MCF7; in the assay with HT-29; in the assay on NCI-H460) was greater than 100 µM each time. In addition, the IC50 with UACC-62 and with 786-0 was greater than 100 µM each time.

With `O=C(N/N=C/c1ccccc1)c1cc2c([nH]c3ccccc32)c(-c2cccc([N+](=O)[O-])c2)n1`, the 50% inhibitory concentration (IC50) is 6.14 µM with OVCAR; 1.24 µM in the assay on K562; greater than 100 µM in assay [1]; 2.61 µM in the assay with MCF7; 1.93 µM with HT-29; 1.93 µM in the assay on NCI-H460. The IC50 in the assay on UACC-62 was 1.19 µM; with 786-0, 3.76 µM.

Consider `CN(C)c1ccc(/C=N/NC(=O)c2cc3c([nH]c4ccccc43)c(-c3ccc(O)cc3)n2)cc1`, for which the IC50 is 1.26 µM in the assay with OVCAR; greater than 100 µM in the assay on K562; greater than 100 µM in the assay with MCF7; greater than 100 µM in the assay on HT-29; 69.5 µM with NCI-H460; 88.2 µM in the assay on UACC-62. The compound further had a half-maximal inhibitory concentration (IC50) in the assay with 786-0 greater than 100 µM.

In the case of `O=C(N/N=C/c1ccccc1)c1cc2c([nH]c3ccccc32)c(-c2ccccc2)n1`, the IC50 in the assay on OVCAR was 10.6 µM; in the assay with K562, 79.5 µM; in assay [1], 11.6 µM; in the assay with MCF7 it was 15.7 µM; in the assay with HT-29, greater than 100 µM; with NCI-H460, 8.49 µM. Moreover, the half-inhibitory concentration (IC50) in the assay with UACC-62 is 25.9 µM; with 786-0, greater than 100 µM.

With `COc1ccc(/C=N/NC(=O)c2cc3c([nH]c4ccccc43)c(-c3ccccc3)n2)cc1`, the concentration for half-maximal inhibition (IC50) in the assay on OVCAR was determined as 10 µM; with K562 it was 14.6 µM; in assay [1], 59.4 µM; in the assay on MCF7 it was 11 µM; in the assay with HT-29, 38.5 µM; in the assay on NCI-H460, 59.4 µM. Besides, the results for the IC50 with UACC-62 and with 786-0 were 65.6 µM and greater than 100 µM, respectively.

Consider `Cn1c2ccccc2c2cc(C(=O)N/N=C/c3ccccc3Cl)nc(-c3ccccc3)c21`, for which the IC50 (in the assay on OVCAR; with K562; in assay [1]; in the assay with MCF7; with HT-29; in the assay on NCI-H460) was greater than 100 µM throughout. Besides, the concentration for half-maximal inhibition (IC50) in the assay with UACC-62 and in the assay on 786-0 was greater than 100 µM in each case.

For `COc1ccc(-c2nc(C(=O)NN=C3CCCC3)cc3c2[nH]c2ccccc23)cc1`, the IC50 (with OVCAR; with K562; in assay [1]; with MCF7; with HT-29; in the assay with NCI-H460) was greater than 100 µM throughout. The results for the IC50 in the assay on UACC-62 and with 786-0 were 76.4 µM and greater than 100 µM, respectively.

Regarding `O=C(NN=C1CCCC1)c1cc2c([nH]c3ccccc32)c(-c2ccc(O)cc2)n1`, the 50% inhibitory concentration (IC50) was greater than 100 µM with OVCAR; greater than 100 µM in the assay with K562; greater than 100 µM in assay [1]; 78.1 µM with MCF7; greater than 100 µM in the assay with HT-29; greater than 100 µM with NCI-H460. Also, the concentration for half-maximal inhibition (IC50) in the assay with UACC-62 and with 786-0 was greater than 100 µM each time.

As for `CN(C)c1ccc(-c2nc(C(=O)NN=C3CCCC3)cc3c2[nH]c2ccccc23)cc1`, the IC50 is greater than 100 µM in the assay with OVCAR; 13.4 µM in the assay with K562; 20.4 µM in assay [1]; 22.6 µM in the assay on MCF7; 55.6 µM in the assay with HT-29; 80.9 µM in the assay on NCI-H460. Further, the half-maximal inhibitory concentration (IC50) was 18.8 µM in the assay with UACC-62 and greater than 100 µM in the assay with 786-0.

Turning to `CC(C)=NNC(=O)c1cc2c([nH]c3ccccc32)c(-c2ccccc2)n1`, the IC50 was 26.4 µM in the assay with OVCAR; 6.69 µM with K562; 15.4 µM in assay [1]; 14.2 µM in the assay with MCF7; 19.8 µM with HT-29; 19.8 µM in the assay on NCI-H460. The results for the IC50 in the assay on UACC-62 and with 786-0 were 10.1 µM and 16.1 µM, respectively.

For `O=C(NN=C1CCCCC1)c1cc2c([nH]c3ccccc32)c(-c2ccc(O)cc2)n1`, the IC50 in the assay with OVCAR worked out at 13.2 µM; with K562, 10.3 µM; in assay [1], 7.68 µM; in the assay on MCF7 it was 8.33 µM; in the assay with HT-29, 10.3 µM; in the assay with NCI-H460, 13.2 µM. For the same compound, the IC50 was determined as 7.86 µM with UACC-62 and 15 µM in the assay with 786-0.

In the case of `O=C(N/N=C/c1ccc([N+](=O)[O-])cc1)c1cc2c([nH]c3ccccc32)c(-c2ccc([N+](=O)[O-])cc2)n1`, the IC50 (in the assay with OVCAR; in the assay with K562; in assay [1]; in the assay on MCF7; with HT-29; in the assay on NCI-H460) was greater than 100 µM in each case. For the same compound, the IC50 in the assay on UACC-62 and with 786-0 was greater than 100 µM throughout.

Take `CC(C)=NNC(=O)c1cc2c([nH]c3ccccc32)c(-c2cccc([N+](=O)[O-])c2)n1`: the concentration for half-maximal inhibition (IC50) (in the assay on OVCAR; in the assay with K562; in assay [1]; in the assay on MCF7; in the assay with HT-29; with NCI-H460) was greater than 100 µM each time. For the same compound, the IC50 in the assay on UACC-62 and in the assay with 786-0 was greater than 100 µM each time.

Take `O=C(N/N=C/c1ccccc1Cl)c1cc2c([nH]c3ccccc32)c(-c2ccc([N+](=O)[O-])cc2)n1`: the half-inhibitory concentration (IC50) turned out to be 4.55 µM in the assay on OVCAR; 6.35 µM in the assay with K562; 18 µM in assay [1]; 18 µM in the assay with MCF7; 3.85 µM in the assay on HT-29; 38.1 µM in the assay on NCI-H460. Also, the half-inhibitory concentration (IC50) with UACC-62 was 2.53 µM; in the assay on 786-0, 2.75 µM.

On to `CN(C)c1ccc(/C=N/NC(=O)c2cc3c([nH]c4ccccc43)c(-c3ccc([N+](=O)[O-])cc3)n2)cc1`, for which the IC50 (in the assay on OVCAR; in the assay on K562; in assay [1]; with MCF7; with HT-29; in the assay with NCI-H460) was greater than 100 µM throughout. For the same compound, the IC50 in the assay with UACC-62 and with 786-0 was greater than 100 µM in each case.

For `O=C(N/N=C/c1ccccc1)c1cc2c([nH]c3ccccc32)c(-c2ccc(O)cc2)n1`, the IC50 was 1.26 µM in the assay on OVCAR; 4.31 µM in the assay with K562; 2.25 µM in assay [1]; 8.94 µM in the assay with MCF7; 4.32 µM with HT-29; 19.8 µM in the assay with NCI-H460. Also, the IC50 was 3.18 µM in the assay with UACC-62 and 4.32 µM in the assay with 786-0.

On to `COc1ccc(-c2nc(C(=O)NN=C(C)C)cc3c2[nH]c2ccccc23)cc1`, for which the IC50 (with OVCAR; in the assay with K562; in assay [1]; with MCF7; in the assay with HT-29; with NCI-H460) was greater than 100 µM each time. For the same compound, the half-maximal inhibitory concentration (IC50) in the assay on UACC-62 is 40.7 µM; in the assay on 786-0, greater than 100 µM.

Consider `COc1ccc(-c2nc(C(=O)N/N=C/c3ccccc3Cl)cc3c4ccccc4n(C)c23)cc1`, for which the IC50 in the assay on OVCAR is greater than 100 µM; in the assay with K562 it was greater than 100 µM; in assay [1], greater than 100 µM; in the assay on MCF7, 14 µM; with HT-29 it was greater than 100 µM; with NCI-H460, greater than 100 µM. In addition, the IC50 with UACC-62 and in the assay with 786-0 was greater than 100 µM throughout.

For the compound `COc1ccc(-c2nc(C(=O)NN=C3CCCC3)cc3c2[nH]c2ccccc23)cc1O`, the IC50 (with OVCAR; in the assay with K562; in assay [1]; in the assay with MCF7; in the assay with NCI-H460; with UACC-62) was greater than 100 µM throughout. In the assay with 786-0, this compound registered an IC50 of 97 µM.

Consider `CN(C)c1ccc(-c2nc(C(=O)NN=C3CCCCC3)cc3c2[nH]c2ccccc23)cc1`, for which the concentration for half-maximal inhibition (IC50) (in the assay with OVCAR; in the assay with K562; in assay [1]; with MCF7; with NCI-H460; with UACC-62) was greater than 100 µM in each case. Besides, the 50% inhibitory concentration (IC50) in the assay with 786-0 is greater than 100 µM.

Consider `COc1ccc(/C=N/NC(=O)c2cc3c([nH]c4ccccc43)c(-c3ccc(O)cc3)n2)cc1`, for which the IC50 in the assay on OVCAR is 0.37 µM; in the assay on K562, 87.4 µM; in the assay with MCF7 it was greater than 100 µM; with HT-29 it was 95.6 µM; in the assay on NCI-H460, 9.82 µM; with UACC-62, 3.85 µM. It took 62 µM to reach half-maximal inhibition in the assay on 786-0 (IC50).
